Measured values taken from ChEMBL document CHEMBL1131324 (J Med Chem, 1998).
pKi: −log10 of the molar value.

Tests used:
[1] = molecular target: T1, 5-hydroxytryptamine receptor 1B (Homo sapiens, UniProt P28222); assay: Binding affinity for human 5-hydroxytryptamine 1B receptor
[2] = molecular target: T1, 5-hydroxytryptamine receptor 1B; assay: Effect of compound on [35S]GTP-gamma-S, radioligand binding CHO cells expressing human 5-hydroxytryptamine 1B receptor; assay type: functional, cell-based
[3] = molecular target: 5-hydroxytryptamine receptor 1D (Homo sapiens, UniProt P28221); assay: Binding affinity for human 5-hydroxytryptamine 1D receptor
[4] = molecular target: 5-hydroxytryptamine receptor 2A (Homo sapiens, UniProt P28223); assay: Binding affinity for human 5-hydroxytryptamine 2A receptor
In short: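 Human cloned receptor expressed in HEK 293 cells; displacement of [³H]ketanserin in 50 mM Tris-HCl (pH 7.7 at 25 °C). Test compound over a concentration range, 30-45 min at 37 °C; filtration with ice-cold buffer wash, bound label by scintillation counting; pKi reported as mean (SEM, n) or individual values where n = 2.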

[5] = molecular target: 5-hydroxytryptamine receptor 1A (Homo sapiens, UniProt P08908); assay: Compound was tested for binding affinity against human 5-hydroxytryptamine 1A receptor
In short: (§1)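 Competition binding giving pKi. Human cloned 5-HT1A in HEK 293 cells vs [3H]-8-OH-DPAT; human 5-HT1E and 5-HT1F in CHO cells vs [3H]-5-HT. Radioligand with a concentration range of test compound, 30–45 min at 37 °C. Rapid filtration, ice-cold buffer wash, scintillation counting. Mean ± SEM, or individual values where n = 2.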

[6] = molecular target: 5-hydroxytryptamine receptor 1E (Homo sapiens, UniProt P28566); assay: Compound was tested for binding affinity against human 5-hydroxytryptamine 1E receptor; in short: as §1
[7] = molecular target: 5-hydroxytryptamine receptor 1F (Homo sapiens, UniProt P30939); assay: Compound was tested for binding affinity against human 5-hydroxytryptamine 1F receptor; in short: as §1
[8] = molecular target: 5-hydroxytryptamine receptor 2C (Homo sapiens, UniProt P28335); assay: Compound was tested for binding affinity against human 5-hydroxytryptamine 2C receptor
In short: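 Competition binding against human cloned 5-HT2C receptor expressed in HEK 293 cells. [3H]mesulergine was the radioligand. Incubation in 50 mM Tris-HCl (pH 7.7 at 25 °C) with a range of test concentrations for 30–45 min at 37 °C. Samples were rapidly filtered, washed with ice-cold buffer, and counted by scintillation. pKi is given as mean (SEM, n) or as individual values where n = 2.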

[9] = molecular target: Serotonin 4 (5-HT4) receptor (Sus scrofa, UniProt Q6Q253); assay: Compound was tested for binding affinity against piglet hippocampus 5-hydroxytryptamine 4 receptor; assay type: tissue-based
In short: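 pKi from displacement of [125I]SB-207710 in piglet hippocampus. Radioligand and a range of test concentrations incubated 30–45 min at 37 °C, then rapidly filtered, washed with ice-cold buffer and counted by scintillation.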

[10] = molecular target: Alpha-2A adrenergic receptor (Homo sapiens, UniProt P08913); assay: Compound was tested for binding affinity against human cloned Alpha-2A adrenergic receptor
In short: (§2)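 Radioligand competition run to literature procedures, giving pKi. Receptor preparation incubated with radioligand and a range of test concentrations for 30–45 min at 37 °C. Rapid filtration, ice-cold buffer wash, dried filters scintillation-counted. Mean ± SEM, or individual values where n = 2.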

[11] = molecular target: Alpha-1B adrenergic receptor (Rattus norvegicus, UniProt P15823); assay: Compound was tested for binding affinity against Alpha-1B adrenergic receptor (rat liver, [3H] prazosin); in short: as §2
[12] = molecular target: Beta-1 adrenergic receptor (Homo sapiens, UniProt P08588); assay: Compound was tested for binding affinity against human cloned Beta-1 adrenergic receptor; in short: as §2
[13] = molecular target: Alpha-1A adrenergic receptor (Rattus norvegicus, UniProt P43140); assay: Compound was tested for binding affinity against Alpha-1A adrenergic receptor (rat submaxillary gland); in short: as §2
[14] = molecular target: Alpha-2B adrenergic receptor (Mus musculus, UniProt P30545); assay: Compound was tested for binding affinity against Alpha-2B adrenergic receptor (NG 108-15 cells) using [3H]RX-821002) as radioligand; assay type: cell-based; in short: as §2
[15] = molecular target: D(3) dopamine receptor (Homo sapiens, UniProt P35462); assay: Compound was tested for binding affinity against human cloned Dopamine receptor D3
In short: (§3)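 Human D2 or D3 receptors expressed in CHO cells, displacement of [3H]spiperone, giving pKi. Incubated 30–45 min at 37 °C with a range of test concentrations. Filtered, washed with ice-cold buffer, bound label counted by scintillation.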

[16] = molecular target: D(2) dopamine receptor (Homo sapiens, UniProt P14416); assay: Compound was tested for binding affinity against human cloned Dopamine receptor D2; in short: as §3
[17] = species on record: Cavia porcellus; assay: Mean maximum temperature drop on SK & F 99101H (-2.23(0.13)) -induced Hypothermia at 8 hr postdose treatment(** p< 0.01 vs SK & F 99101H controls).; assay type: functional
In short: (§4)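 Male Dunkin-Hartley guinea pigs, n = 6/group. Compound given 5.0 mg/kg po, then SK&F 99101H 30 mg/kg ip at 2, 4, 8 or 24 h postdose; 8 and 24 h data come from a second independent experiment. Rectal temperature measured by probe 4–5 cm deep. Mean maximum temperature drop, also expressed as % of SK&F 99101H controls.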

[18] = test system: Cavia porcellus; assay: Body temperature drop at 2.2 mg/kg po dosage in Guinea pig.; assay type: functional
[19] = test system: Cavia porcellus; assay: Body temperature drop at 22 mg/kg po dosage in Guinea pig; assay type: functional
[20] = test system: Cavia porcellus; assay: Body temperature drop at 4.6 mg/kg po dosage in Guinea pig.; assay type: functional
[21] = species on record: Cavia porcellus; assay: Compound was tested for % of SK & F 99101H controls on induced Hypothermia at 2 hr postdose.; assay type: functional; in short: as §4
[22] = species on record: Cavia porcellus; assay: Compound was tested for % of SK & F 99101H controls on induced Hypothermia at 24 hr postdose treatment.; assay type: functional; in short: as §4
[23] = species on record: Cavia porcellus; assay: (§5) Compound was tested for % of SK & F 99101H controls on induced Hypothermia at 4 h postdose treatment.; assay type: functional; in short: as §4
[24] = species on record: Cavia porcellus; assay: as §5; assay type: functional; in short: as §4; remark: listed apart in the source
[25] = species on record: Cavia porcellus; assay: Compound was tested for % of SK & F 99101H controls on induced Hypothermia at 8 hr postdose treatment.; assay type: functional; in short: as §4
[26] = species on record: Cavia porcellus; assay: Effect on SK & F 99101H (-2.60(1.37) -induced Hypothermia at 24 hr postdose treatment in guinea pig(** p< 0.01 vs SK & F 99101H controls).; assay type: functional; in short: as §4
[27] = species on record: Cavia porcellus; assay: Mean maximum temperature drop on SK & F 99101H (-1.22(0.27)) -induced Hypothermia at 8 hr postdose treatment(* p< 0.05 vs SK & F 99101H controls).; assay type: functional; in short: as §4
[28] = species on record: Cavia porcellus; assay: Mean maximum temperature drop on SK & F 99101H (-1.73(0.17)) -induced Hypothermia at 4 hr postdose treatment(** p< 0.01 vs SK & F 99101H controls).; assay type: functional; in short: as §4
[29] = species on record: Cavia porcellus; assay: Body temperature drop at SK & F 99101H positive control dose (* p< 0.01 vs vehicle/vehicle controls) in Guinea pig.; assay type: functional
[30] = molecular target: Histamine H2 receptor (Cavia porcellus, UniProt P47747); assay: Compound was tested for binding affinity towards Histamine H2 receptor; in short: as §2
[31] = molecular target: Histamine H1 receptor (Cavia porcellus, UniProt P31389); assay: Compound was tested for binding affinity against Histamine H1 receptor.; in short: as §2
[32] = molecular target: Muscarinic acetylcholine receptor M2 (Homo sapiens, UniProt P08172); assay: Compound was tested for binding affinity against human cloned Muscarinic acetylcholine receptor M2; in short: as §2
[33] = molecular target: Muscarinic acetylcholine receptor M1 (Homo sapiens, UniProt P11229); assay: Compound was tested for binding affinity against human cloned Muscarinic acetylcholine receptor M1; in short: as §2
[34] = molecular target: Beta-2 adrenergic receptor (Homo sapiens, UniProt P07550); assay: Compound was tested for binding affinity against human cloned Beta-2 adrenergic receptor; in short: as §2
[35] = species on record: Cavia porcellus; assay: Mean maximum temperature drop on SK & F 99101H (-1.72(0.09)) -induced Hypothermia at 2 hr postdose treatment(**p< 0.01 vs SK & F 99101H controls).; assay type: functional; in short: as §4
[36] = test system: Cavia porcellus; assay: Body temperature drop at 10 mg/kg po dosage in Guinea pig.; assay type: functional
[37] = molecular target: T2, Serotonin 1 receptors; 5-HT1B & 5-HT1D (Homo sapiens) (UniProt P28222+P28221); details: Cavia porcellus
[38] = molecular target: T2, Serotonin 1 receptors; 5-HT1B & 5-HT1D (Homo sapiens); details: Cavia porcellus; remark: listed apart in the source
[39] = molecular target: T2, Serotonin 1 receptors; 5-HT1B & 5-HT1D (Homo sapiens); details: Cavia porcellus; remark: listed apart in the source
[40] = molecular target: T2, Serotonin 1 receptors; 5-HT1B & 5-HT1D (Homo sapiens); details: Cavia porcellus; remark: listed apart in the source
[41] = molecular target: T2, Serotonin 1 receptors; 5-HT1B & 5-HT1D (Homo sapiens); details: Cavia porcellus; remark: listed apart in the source
[42] = molecular target: T2, Serotonin 1 receptors; 5-HT1B & 5-HT1D (Homo sapiens); details: Cavia porcellus; remark: listed apart in the source
[43] = molecular target: T2, Serotonin 1 receptors; 5-HT1B & 5-HT1D (Homo sapiens); details: Cavia porcellus; 0.3 mg/kg
[44] = molecular target: T2, Serotonin 1 receptors; 5-HT1B & 5-HT1D (Homo sapiens); details: Cavia porcellus; 1.0 mg/kg
[45] = molecular target: T2, Serotonin 1 receptors; 5-HT1B & 5-HT1D (Homo sapiens); details: Cavia porcellus; 10.0 mg/kg
[46] = molecular target: T2, Serotonin 1 receptors; 5-HT1B & 5-HT1D (Homo sapiens); details: Cavia porcellus; 3.0 mg/kg

5-hydroxytryptamine receptor 2A, sequence (P28223 whole entry): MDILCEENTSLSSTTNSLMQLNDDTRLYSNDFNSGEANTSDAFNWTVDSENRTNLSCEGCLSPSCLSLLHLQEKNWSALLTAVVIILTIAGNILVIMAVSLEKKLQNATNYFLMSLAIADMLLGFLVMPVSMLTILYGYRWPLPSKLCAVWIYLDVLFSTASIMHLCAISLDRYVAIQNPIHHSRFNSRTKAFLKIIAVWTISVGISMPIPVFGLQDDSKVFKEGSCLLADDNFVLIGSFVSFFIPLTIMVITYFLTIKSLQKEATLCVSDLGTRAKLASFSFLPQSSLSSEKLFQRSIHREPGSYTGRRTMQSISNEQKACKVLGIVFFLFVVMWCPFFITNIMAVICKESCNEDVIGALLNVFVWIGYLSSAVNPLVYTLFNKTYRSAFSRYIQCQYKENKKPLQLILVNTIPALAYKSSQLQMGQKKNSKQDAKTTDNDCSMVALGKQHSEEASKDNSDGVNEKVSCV
T1 sequence (P28222 whole entry): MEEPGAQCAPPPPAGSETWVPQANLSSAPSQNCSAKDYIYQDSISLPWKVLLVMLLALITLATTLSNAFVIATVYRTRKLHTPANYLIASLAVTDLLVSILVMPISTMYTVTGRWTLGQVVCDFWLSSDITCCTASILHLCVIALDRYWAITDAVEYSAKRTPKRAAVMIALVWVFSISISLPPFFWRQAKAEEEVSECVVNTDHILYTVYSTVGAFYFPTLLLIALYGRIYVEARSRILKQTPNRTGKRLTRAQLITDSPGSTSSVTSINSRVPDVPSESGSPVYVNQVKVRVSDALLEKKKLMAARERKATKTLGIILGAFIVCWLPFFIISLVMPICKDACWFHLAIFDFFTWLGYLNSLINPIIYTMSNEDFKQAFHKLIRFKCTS
5-hydroxytryptamine receptor 1D, sequence (P28221 whole entry): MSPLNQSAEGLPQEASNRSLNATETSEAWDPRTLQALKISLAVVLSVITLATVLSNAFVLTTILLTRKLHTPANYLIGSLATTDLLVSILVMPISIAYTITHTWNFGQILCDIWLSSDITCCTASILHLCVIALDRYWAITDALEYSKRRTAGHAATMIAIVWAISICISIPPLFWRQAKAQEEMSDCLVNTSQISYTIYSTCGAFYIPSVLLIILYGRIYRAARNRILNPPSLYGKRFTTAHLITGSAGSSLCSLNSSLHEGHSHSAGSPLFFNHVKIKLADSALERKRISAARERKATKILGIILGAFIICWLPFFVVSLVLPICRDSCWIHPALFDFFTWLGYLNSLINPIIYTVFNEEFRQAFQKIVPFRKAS
Histamine H2 receptor, sequence (P47747 whole entry): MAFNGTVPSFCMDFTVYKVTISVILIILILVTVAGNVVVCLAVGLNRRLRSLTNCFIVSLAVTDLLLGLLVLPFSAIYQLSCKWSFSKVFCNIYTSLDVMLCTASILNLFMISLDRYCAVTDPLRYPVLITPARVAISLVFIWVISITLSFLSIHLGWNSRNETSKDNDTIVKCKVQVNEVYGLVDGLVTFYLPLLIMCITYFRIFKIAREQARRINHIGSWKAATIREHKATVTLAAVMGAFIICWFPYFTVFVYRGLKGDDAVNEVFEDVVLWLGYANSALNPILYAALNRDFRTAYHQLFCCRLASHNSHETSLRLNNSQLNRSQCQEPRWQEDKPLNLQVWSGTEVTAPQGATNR
Muscarinic acetylcholine receptor M1, sequence (P11229 whole entry): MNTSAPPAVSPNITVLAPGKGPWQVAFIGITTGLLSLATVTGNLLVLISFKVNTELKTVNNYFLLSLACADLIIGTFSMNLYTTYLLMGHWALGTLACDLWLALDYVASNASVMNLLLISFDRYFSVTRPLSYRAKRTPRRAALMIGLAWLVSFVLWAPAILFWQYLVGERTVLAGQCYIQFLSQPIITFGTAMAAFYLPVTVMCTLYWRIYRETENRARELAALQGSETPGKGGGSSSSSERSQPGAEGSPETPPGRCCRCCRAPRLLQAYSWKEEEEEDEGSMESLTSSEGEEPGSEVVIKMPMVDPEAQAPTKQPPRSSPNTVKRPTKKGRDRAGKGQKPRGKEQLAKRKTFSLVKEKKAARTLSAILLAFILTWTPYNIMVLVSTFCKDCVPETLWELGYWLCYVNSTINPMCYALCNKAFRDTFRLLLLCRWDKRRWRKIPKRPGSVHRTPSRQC
5-hydroxytryptamine receptor 1F, sequence (P30939 whole entry): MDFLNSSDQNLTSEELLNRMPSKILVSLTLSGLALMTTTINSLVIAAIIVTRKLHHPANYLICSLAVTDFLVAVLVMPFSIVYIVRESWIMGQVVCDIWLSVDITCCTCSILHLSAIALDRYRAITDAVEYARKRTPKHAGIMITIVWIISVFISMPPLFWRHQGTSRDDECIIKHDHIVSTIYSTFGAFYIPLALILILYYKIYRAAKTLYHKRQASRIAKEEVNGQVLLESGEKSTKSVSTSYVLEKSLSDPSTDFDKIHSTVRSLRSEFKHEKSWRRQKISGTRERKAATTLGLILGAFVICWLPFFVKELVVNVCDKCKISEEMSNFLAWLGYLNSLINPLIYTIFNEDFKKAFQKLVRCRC
Beta-1 adrenergic receptor, sequence (P08588 whole entry): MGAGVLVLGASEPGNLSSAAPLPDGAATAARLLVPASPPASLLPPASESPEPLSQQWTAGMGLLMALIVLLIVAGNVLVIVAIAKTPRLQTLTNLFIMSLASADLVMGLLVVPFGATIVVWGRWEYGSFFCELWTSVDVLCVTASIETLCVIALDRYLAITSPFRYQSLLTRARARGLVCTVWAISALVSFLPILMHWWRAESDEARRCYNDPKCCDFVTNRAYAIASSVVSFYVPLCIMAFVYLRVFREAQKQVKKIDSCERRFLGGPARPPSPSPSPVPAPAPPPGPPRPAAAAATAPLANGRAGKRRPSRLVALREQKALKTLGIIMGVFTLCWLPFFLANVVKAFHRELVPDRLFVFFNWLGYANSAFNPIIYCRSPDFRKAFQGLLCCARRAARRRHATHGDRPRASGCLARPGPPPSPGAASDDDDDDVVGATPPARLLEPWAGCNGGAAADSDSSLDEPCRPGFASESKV
Serotonin 4 (5-HT4) receptor, sequence (Q6Q253 whole entry): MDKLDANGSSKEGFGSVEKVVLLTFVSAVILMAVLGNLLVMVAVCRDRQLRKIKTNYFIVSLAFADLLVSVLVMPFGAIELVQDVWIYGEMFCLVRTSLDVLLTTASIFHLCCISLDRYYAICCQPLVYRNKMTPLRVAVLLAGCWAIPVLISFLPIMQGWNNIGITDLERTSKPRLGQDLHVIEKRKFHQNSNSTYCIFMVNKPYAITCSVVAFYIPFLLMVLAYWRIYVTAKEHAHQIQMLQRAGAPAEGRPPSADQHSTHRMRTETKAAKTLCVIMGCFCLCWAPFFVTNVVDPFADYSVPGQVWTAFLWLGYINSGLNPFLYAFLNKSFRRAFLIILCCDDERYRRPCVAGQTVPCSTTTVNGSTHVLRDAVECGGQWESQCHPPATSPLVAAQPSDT
Alpha-2A adrenergic receptor, sequence (P08913 whole entry): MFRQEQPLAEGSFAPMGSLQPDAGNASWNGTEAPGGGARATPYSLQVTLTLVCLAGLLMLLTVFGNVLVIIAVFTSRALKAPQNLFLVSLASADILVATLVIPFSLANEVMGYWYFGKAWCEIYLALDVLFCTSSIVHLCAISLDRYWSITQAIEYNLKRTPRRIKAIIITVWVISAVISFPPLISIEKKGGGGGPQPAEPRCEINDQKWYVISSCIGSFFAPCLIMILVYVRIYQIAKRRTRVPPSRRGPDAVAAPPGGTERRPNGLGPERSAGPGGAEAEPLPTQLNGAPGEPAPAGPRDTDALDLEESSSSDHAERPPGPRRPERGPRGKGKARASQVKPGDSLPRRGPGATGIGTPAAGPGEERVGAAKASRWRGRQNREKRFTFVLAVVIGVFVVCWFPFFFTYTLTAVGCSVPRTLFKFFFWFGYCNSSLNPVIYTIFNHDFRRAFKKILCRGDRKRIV
Alpha-2B adrenergic receptor, sequence (P30545 whole entry): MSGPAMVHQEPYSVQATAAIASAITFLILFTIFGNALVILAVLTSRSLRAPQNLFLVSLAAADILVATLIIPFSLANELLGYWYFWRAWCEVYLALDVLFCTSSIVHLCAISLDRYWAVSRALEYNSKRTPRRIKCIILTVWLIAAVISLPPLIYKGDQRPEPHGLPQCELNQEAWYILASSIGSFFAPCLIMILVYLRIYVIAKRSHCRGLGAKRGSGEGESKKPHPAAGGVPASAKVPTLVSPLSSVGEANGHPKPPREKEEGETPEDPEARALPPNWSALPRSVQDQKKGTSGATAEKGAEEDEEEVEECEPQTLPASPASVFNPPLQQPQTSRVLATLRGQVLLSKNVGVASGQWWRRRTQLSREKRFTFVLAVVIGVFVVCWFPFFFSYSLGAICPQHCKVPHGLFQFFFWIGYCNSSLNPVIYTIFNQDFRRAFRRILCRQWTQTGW
Histamine H1 receptor, sequence (P31389 whole entry): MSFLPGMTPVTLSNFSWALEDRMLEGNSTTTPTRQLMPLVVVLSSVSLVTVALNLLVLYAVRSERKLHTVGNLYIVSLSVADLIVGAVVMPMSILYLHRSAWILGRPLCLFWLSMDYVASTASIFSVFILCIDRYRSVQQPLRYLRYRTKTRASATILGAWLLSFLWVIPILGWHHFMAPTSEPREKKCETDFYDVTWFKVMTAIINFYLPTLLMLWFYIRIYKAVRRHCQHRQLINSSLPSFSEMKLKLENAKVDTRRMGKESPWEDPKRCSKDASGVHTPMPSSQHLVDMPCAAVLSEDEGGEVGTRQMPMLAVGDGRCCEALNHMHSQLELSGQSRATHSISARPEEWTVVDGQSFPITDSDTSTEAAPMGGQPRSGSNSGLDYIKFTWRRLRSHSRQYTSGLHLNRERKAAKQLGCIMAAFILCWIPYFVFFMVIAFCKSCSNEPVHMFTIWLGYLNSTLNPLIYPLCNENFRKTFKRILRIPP

Cc1nc(-c2ccc(-c3ccc(C(=O)Nc4ccc5c(c4)C4(CCN(C)CC4)CO5)cc3)c(C)c2)no1
pKi [1]: 7.50
[35S]GTPγS binding stimulation [2]: -64%
pKi [3]: 5.70
pKi [4]: 6.00

Cc1cc(C(=O)Nc2ccc(C)c(N3CCN(C)CC3)c2)ccc1Br
pKi [1]: 7.90
pKi [3]: 7.40
pKi [4]: 6.90

Cc1nc(-c2ccc(-c3ccc(C(=O)Nc4ccc5c(c4)N(CCN(C)C)CCO5)cc3)c(C)c2)no1
pKi [1]: 8.60
[35S]GTPγS binding stimulation [2]: 91%
pKi [3]: 7.70
pKi [4]: 8.40

COc1ccc(NC(=O)c2ccc(-c3ccc(-c4noc(C)n4)cc3C)cc2)cc1OCCN(C)C
[35S]GTPγS binding stimulation [2]: 139%
pKi [3]: 7.50

Cc1cc(C(=O)Nc2cccc(N3CCN(C)CC3)c2)ccc1Br
pKi [1]: 6.90
pKi [3]: 6.70
pKi [4]: 6.50

Cc1nc(-c2ccc(-c3ccc(C(=O)Nc4cc5c(c(OCCN(C)C)c4)OCC5)cc3)c(C)c2)no1
pKi [1]: 8.80
[35S]GTPγS binding stimulation [2]: 207%
pKi [3]: 7.60
pKi [4]: 7.30

COc1ccc(NC(=O)c2ccc(-c3ccc(-c4noc(C)n4)cc3C)cc2)cc1CCCN(C)C
pKi [1]: 8.50
[35S]GTPγS binding stimulation [2]: -44%
pKi [3]: 7.00
pKi [4]: 8.20

COc1ccc(NC(=O)c2ccc(Br)c(C)c2)cc1N1CCN(C)CC1
pKi [1]: 8.20
pKi [3]: 7.90
pKi [4]: 6.70

COc1cc2c(cc1OCCN(C)C)N(C(=O)c1ccc(-c3ccc(-c4noc(C)n4)cc3C)cc1)CC2
pKi [1]: 9.30
pKi [3]: 8.30
pKi [4]: 6.50

COc1ccc(NC(=O)c2ccc(-c3ccc(-c4noc(C)n4)cc3C)cc2)cc1NCCN(C)C
pKi [1]: 8.60
[35S]GTPγS binding stimulation [2]: 108%
pKi [3]: 7.40
pKi [4]: 8.30

Cc1nc(-c2ccc(-c3ccc(C(=O)N4CCc5cc6c(cc54)C4(CCN(C)CC4)CO6)cc3)c(C)c2)no1 [SB-224289]
pKi [5]: < 5.50
Simulation [2]: -62%
pKi [6]: < 5.00
pKi [4]: 5.80
pKi [7]: < 5.00
pKi [8]: 6.20
pKi [9]: < 6.00
pKi [10]: < 6.00
pKi [11]: < 6.00
pKi [12]: < 6.00
pKi [13]: < 6.00
pKi [14]: < 6.00
pKi [15]: < 6.00
pKi [16]: < 6.00
Body temp drop [17]: -1.1 °C
Body temperature drop [18]: -0.23 °C
Body temperature drop [19]: -0.03 °C
Body temperature drop [20]: -0.05 °C
Control [21]: 22%
Control [22]: 50%
Control [23]: 15%
Control [24]: 43%
Control [25]: 48%
Body temp drop [26]: -1.31 °C
Body temp drop [27]: -0.53 °C
Body temp drop [28]: -0.27 °C
Mean maximumtemp drop [29]: -2 °C
pKi [30]: < 6.00
pKi [31]: < 6.00
pKi [32]: < 6.00
pKi [33]: < 6.00
pKi [34]: < 6.00
Body temp drop [35]: -0.38 °C
Body temperature drop [36]: -0.03 °C
Degrees Centigrade [37]: -1.77 °C
Degrees Centigrade [38]: -1.63 °C
Degrees Centigrade [39]: -1 °C
Body temperature drop [40]: -1.92 °C
Body temperature drop [41]: -0.12 °C
Body temp drop [42]: -0.67 °C
Control [43]: 93%
Control [44]: 85%
Control [45]: 35%
Control [46]: 52%
